# Bioassay records: PubChem, several laboratories
# HSF1 activator = increases HSF-1 driven luciferase reporter signal; NIH3T3-HGL HSF-1 luciferase reporter, MG132, 8 h; 100% = twice DMSO control signal; activation, % at 9 µM; 300,000 tested, 1.7% active; AID 504408;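 active = mean replicate activation of at least 50% with a set share of replicates each reaching 50%; inconclusive = only one of those two conditions met; inactive = mean below 50% and too few replicates reaching it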;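 note: 0% = median of the neutral control wells and 100% = twice that signal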
# HSF1 inhib = HSF1 inhibition | NIH3T3-HGL HSE-luciferase, MG132-induced, luminescence 8 h; active compounds read low | activity change, negative = inhibition, % at 7.5 µM (by protocol) | 300,000 tested, 0.77% active;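 active = more than half of replicate wells show activity change below -50%, luminescence cut by over half; inconclusive = some wells, but at most half, below -50%; inactive = no replicate well below -50%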;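 note: luciferase reports HSF-1 transcriptional activity via heat shock element; 0% = median of DMSO wells and -100% = zero luminescence signal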
# core dimer inh = blocks dimerization of HCV core protein; AID 1899; 300,000 tested, 0.33% active; TR-FRET GST/Flag-core106 dimerization, 1536-well; inhibition, % at 5 µM;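 active = inhibition above the mean of all tested compounds plus 3 SD, set per screening campaign, cut at about 45% in these data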
#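 Assay system: GST-tagged and Flag-tagged HCV core protein residues 1-106 / Times: compound-protein-antibody incubation 4 h at 22.5 °C / Signal: time-resolved FRET, ex 340 nm, em 617 and 671 nm / Evaluation: % inhibition based on acceptor/donor emission ratio / Benchmarks: wells lacking GST-core106 and wells with excess unlabelled core106 / Repeats: singlicate, one well per compound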
# ALR inh = inhibitors of human sulfhydryl oxidase ALR. P55789. purified ALR, DTT oxidation, H2O2 HRP-luminol luminescence. inhibition, % (concentration not given with the values). 290,000 tested, 3.8% active;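 active = mean replicate inhibition above about 79%, with every replicate also reaching it, limit read from the data; inconclusive = only one of the two criteria met; inactive = mean below limit and not every replicate reaching it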
# Target sequence (P55789 whole entry, looked up): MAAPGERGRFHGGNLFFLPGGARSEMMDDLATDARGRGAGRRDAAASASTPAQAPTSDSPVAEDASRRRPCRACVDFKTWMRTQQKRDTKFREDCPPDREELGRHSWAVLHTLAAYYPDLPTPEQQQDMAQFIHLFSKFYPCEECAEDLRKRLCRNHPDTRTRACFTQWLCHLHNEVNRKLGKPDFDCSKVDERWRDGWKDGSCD
# PHOSPHO1 inh = PHOSPHO1 (human) inhibition; 290,000 tested, 1.1% active; Q8TCT1; recombinant PHOSPHO1, absorbance phosphatase assay; inhibition, % at 13.3 µM; in the data active = inhibition above about 60%
# Target sequence (Q8TCT1 whole entry, looked up): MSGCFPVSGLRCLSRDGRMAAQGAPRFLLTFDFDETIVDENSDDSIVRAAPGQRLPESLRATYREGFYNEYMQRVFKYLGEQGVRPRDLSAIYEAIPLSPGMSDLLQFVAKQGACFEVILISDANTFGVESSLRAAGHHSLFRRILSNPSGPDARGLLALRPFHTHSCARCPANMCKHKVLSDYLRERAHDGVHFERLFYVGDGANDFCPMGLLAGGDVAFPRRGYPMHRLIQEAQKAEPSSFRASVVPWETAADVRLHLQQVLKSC
# AI-2 QS mod = modulates the Vibrio harveyi AI-2 quorum sensing system. Vibrio harveyi JMH597 AI-2 luminescence/OD600 ratio, 9 h; active compounds read low; strain lacks LuxN and CqsS sensors; 0 = neutral-control median. activity change, % at 7.5 µM. 300,000 tested, 0.4% active; in the data active = activity change below about -75%, passing the limit was not always enough; inconclusive = no clear call, values can overlap the other calls;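 note: luminescence divided by OD600 gain over 9 h not by final OD600 alone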
# * hit, by the source's call; u = inconclusive; x = no result given. Most compounds without a hit are left out; they make up all but 6.8% or so of the library.
SMILES,HSF1 activator,HSF1 inhib,core dimer inh,ALR inh,PHOSPHO1 inh,AI-2 QS mod
CCC(=S)/C=C1\Sc2ccccc2N1CCCS(=O)(=O)O,-5,-12,-3,38,64*,5
CCN(CC(=O)NCc1ccc(F)cc1)C(=O)/C=C/c1ccco1,5,-3,-4,88*,-5,-4
O=C(CSc1nc2ccccc2[nH]1)Nc1ccc(F)c(F)c1,-71,-61*,6,-5,-20,9
COc1ccc(N2CCN(C(=O)CCC(=O)N3Cc4ccccc4Oc4ncccc43)CC2)cc1,17,12,5,90*,34,22
COc1ccc(CCNC(=O)CSc2cc(=O)[nH]c(N)n2)cc1OC,4,-1,-1,58,16,2
Cc1ccc(C2(C)NC(=O)N(CC(=O)Nc3ccc(S(=O)(=O)Nc4nccs4)cc3)C2=O)cc1 (configuration not stated),-11,2,4,96*,x,20
Cc1ccc(N(Cc2ccc(C(=O)NN=C3CCN(C)CC3)cc2)S(C)(=O)=O)cc1C,10,11,-3,-7,-7,23
Cc1ccc(C(=O)NCCc2nnc3ccc(SCC(=O)N4CCCCC4)nn23)cc1,6,-1,-1,89*,-36,18
CCN(CC(=O)Nc1ccccc1C(F)(F)F)C(=O)C1=COCCO1,-4,-7,6,-1,x,12
CC(=O)c1ccc(NC(=O)COC(=O)c2ccccc2Sc2ccccc2C#N)cc1,-17,-2,9,-10,-6,8
COCCNC(=O)c1cn(C)c2ccccc2c1=O,1,2,1,-7,8,16
Cc1cccc(-c2cnn(-c3cccc([N+](=O)[O-])c3)c2N)c1,2,-8,-1,92*,37,28
CCCC(CCC)C(=O)Nc1ccc2c(c1)N(C(=O)CCN1CCN(C)CC1)c1ccccc1CC2,-68,-63*,-2,-6,-3,2
CCCCC(=O)NC(NC(=S)N1CCCCCC1)C(Cl)(Cl)Cl (configuration not stated),13,5,2,-5,2,-6
O=C1CC(N2CCCCC2)C(=O)N1c1ccccc1 (configuration not stated),-62,-53*,2,8,2,23
O=C(O)C1CCN(C(=O)CSc2nc3ccccc3c(=O)n2-c2ccc(Cl)cc2)CC1,29,-2,-3,-9,24,21
CCc1ccc(NCc2nc(-c3ccccc3)no2)cc1,9,0,3,18,11,-96*
Cc1nc2ccc(S(=O)(=O)NC(C(=O)NCc3cccs3)C(C)C)cc2s1 (configuration not stated),-84,-81*,4,-82,-14,17
O=c1c2ccccc2oc2ccc(NCCCn3ccnc3)cc12,0,20,-9,-13,-78,2
O=C(NC(CC(=O)N1CCN(c2ccccc2O)CC1)c1ccccc1)c1ccccc1Cl (configuration not stated),x,x,x,99*,x,x
O=C(/C=C\c1ccc(-c2ccccc2)o1)c1ccccc1,-28,-19,22,x,8,14
COCCNC(=O)Nc1ccc2c(c1)N(C)C(=O)c1ccccc1S2,-5,-8,3,96*,8,-7
O=C(CN(C(=O)CCC(=O)Nc1nccs1)c1ccc(F)cc1)NCc1ccc(F)cc1,-4,0,-15,-1,23,11
O=C(Nc1ccc(C(=O)N2CCCCC2)cc1)Nc1cccc(Cl)c1,17,21,4,-8,33,-8
CC(=NC1CCCC1)c1c(C)[nH]n(-c2nc3ccccc3s2)c1=O,-43,-29,9,93*,1,37
SMILES,HSF1 activator,HSF1 inhib,core dimer inh,ALR inh,PHOSPHO1 inh,AI-2 QS mod
CN(c1ccccc1)S(=O)(=O)c1ccc(C(=O)Nc2nnc(C3=COCCO3)o2)cc1,0,-1,-4,98*,-19,66
CCN(CC)S(=O)(=O)c1cccc(-c2nnc(SCC(=O)NC)n2N)c1,15,-1,-2,-10,32,16
CCC(C)c1ccc(NC(=O)C2=CC=CN3CCS(=O)(=O)N=C23)cc1 (configuration not stated),x,x,x,-3,x,x
CC1CCN(C(=O)CSc2nnc3ccc(-c4cccnc4)nn23)CC1,-7,-6,-1,1,x,28
CC1CCN(CCCNC(=O)Cn2ncc3c([nH]c4ccccc43)c2=O)CC1,1,-5,-7,-24,36,31
CCN1C(=O)Cc2cc(S(=O)(=O)NCCc3ccccc3)ccc21,11,-7,14,x,47,28
Cc1ccc(C(=O)NCCNc2ccc(Cl)cc2[N+](=O)[O-])o1,10,4,1,x,18,16
Cc1cccc2cc(CN(Cc3ccccc3)C(=S)NCCCN(C)C)c(=O)[nH]c12,-78,-74*,-4,-23,29,7
CCn1c(/C=C/c2ccccc2C)nc2ccccc2c1=O,15,10,1,2,15,13
COc1ccc(NS(=O)(=O)c2cccc(C(=O)NNC(=O)c3ccc(Br)o3)c2)cc1,0,0,-3,6,x,18
NC(=O)NC(=O)C(Nc1ccc(N2CCCCC2)cc1)c1ccccc1 (configuration not stated),-17,-3,-21,99*,39,-1
Cc1ccc(NCc2nnc(SCC(=O)Nc3ncc(C)s3)n2Cc2ccco2)c(C)c1,12,4,2,98*,73*,3
Cc1cc(NC(=O)CSc2nc3ccccc3c(=O)n2Cc2ccccc2)no1,5,3,7,-18,18,-2
Cc1ccc(/C=C2/NC(=O)N(c3ccccc3)C2=O)o1,28,14,-4,-13,36,11
COc1cc(/C=C(\C#N)c2ccccn2)ccc1OCc1ccc(Cl)cc1,68*,18,-3,-1,1,42
CC1=C(C)C(C)=C(C#N)C(=C(C#N)C#N)N1,15,3,0,11,11,-9
O=C(Nc1ccc(N2CCOCC2)cc1)c1cc(-c2ccncc2)nc2ccccc12,-63,-52*,3,-17,-13,17
CSc1ccc(/C=C2\C(=N)N3N=C(CC(=O)N4CCOCC4)SC3=NC2=O)cc1,1,-8,5,6,31,10
COc1ccccc1OCCNC(=O)c1ccc2c(c1)CCC2,7,3,-1,x,20,34
CCc1cc(=O)oc2cc(C)cc(OCC(=O)N3CCC(C(=O)O)CC3)c12,-12,-4,1,-13,18,22
Cc1ccc(NC(=O)c2snc3ccc(Cl)cc23)cc1C,56*,25,-22,x,-11,20
CCOc1cc(/C=C\[N+](=O)[O-])ccc1OCC(=O)N1CCOCC1,310*,189,0,-1,20,6
CS(=O)(=O)c1ccc(C(=O)Nc2ccc(-c3nc4ccccc4[nH]3)cc2)cc1,5,2,-5,14,34,43
